Measurements taken from ChEMBL document CHEMBL3808379, “Isouronium and N-hydroxyguanidinium derivatives as Cell growth inhibitors: A comparative study” (Eur J Med Chem, 2016).
Active and inactive are the calls of the source. The rule behind the calls is not given here.

Legend:
[1] = system: HL-60; test: Induction of mitochondrial membrane depolarization in human HL60 cells at 50 to 100 uM after 48 hrs by JC1 staining-based flow cytometric analysis relative to vehicle control; assay type: functional, cell-based
Summary of the method: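 HL-60 cells at 200,000 cells/mL exposed 48 h to 0, 50 or 100 μM. Washed in PBS and stained with JC-1 (5 μM) 30 min at 37 °C. Resuspended in ice-cold PBS and read by flow cytometry: excitation 488 nm, emission 535 (green) and 595 nm (red). Rising green:red ratio scored as ΔΨm loss; % cells with loss reported. Mean ± SEM, ≥3 experiments.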

[2] = system: HL-60; test: Induction of apoptosis in human HL60 cells assessed as caspase 3/7 activation at 50 to 100 uM after 48 hrs by caspase-glo luminescence assay relative to vehicle control; assay type: functional, cell-based
Summary of the method: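 HL-60 cells seeded at 20,000 cells/100 μl and treated 48 h with 0, 50 or 100 μM. Viability first measured by AlamarBlue. Cells then lysed with an equal volume of Caspase-Glo 3/7 reagent, shaken 1 h at room temperature in darkness, and luminescence read. Luminescence normalised to viability. Mean ± SEM, ≥3 experiments; P<0.05 taken as significant.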

[3] = Cytotoxicity against human MCF10A cells assessed as cell viability reduction at 50 to 100 uM incubated for 72 hrs by alamar blue-based fluorimetric assay; details: mcf-10a
Summary of the method: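 MCF-10A cells, 2000 per well, were allowed to attach for 24 h, then treated with 50 or 100 µM or with 1% ddH2O vehicle for 72 h. AlamarBlue (10% v/v) was added for 4.5 h at 37 °C in the dark and fluorescence read at ex 544/em 590 nm. Viability is expressed as % of vehicle after blank subtraction; mean ± S.E.M., ≥3 experiments.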

[4] = Cytotoxicity against mouse NIH/3T3 cells assessed as cell viability reduction at 50 to 100 uM incubated for 72 hrs by alamar blue-based fluorimetric assay; details: nih3t3, 72 h
Summary of the method: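 NIH/3T3 cells seeded at 10,000 cells/mL and left 24 h at 37 °C before treatment. Compound at 50 or 100 μM final for 72 h, vehicle 1% (v/v) ddH2O. AlamarBlue 10% (v/v) then added for 4.5 h in darkness at 37 °C. Fluorescence read at ex 544/em 590 nm, blank subtracted, expressed as % of vehicle control. Mean ± S.E.M., at least 3 experiments.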

[5] = system: HL-60; test: Induction of apoptosis in human HL60 cells at 100 uM after 72 hrs by propidium iodide staining-based flow cytometric analysis; assay type: functional
Summary of the method: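 HL-60 cells seeded at 200,000 cells/mL and treated 72 h, vehicle 1% (v/v) ddH2O. Harvested by centrifugation, fixed overnight in ice-cold 70% EtOH/PBS at −20 °C, then PI-stained 30 min at 37 °C. Flow cytometry of 10,000 gated events. Apoptosis taken from pre-G1 (<2N DNA) peak. Mean ± S.E.M., ≥3 experiments.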

[6] = Cytotoxicity in human MCF10A cells assessed as induction of apoptosis at 50 to 100 uM after 72 hrs by propidium iodide staining-based flow cytometric analysis; assay type: cell-based; details: mcf-10a
Summary of the method: (§1)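 Cells seeded at 6000 cells per cm² and left 24 h, then given compound at 50 or 100 μM or vehicle (1% ddH2O) for 72 h. Trypsinised, fixed overnight at −20 °C in ice-cold 70% EtOH/PBS, then PI-stained 30 min at 37 °C. 10,000 gated events per sample. Sub-diploid (<2N, M1) cells scored as apoptotic. Mean ± S.E.M., ≥3 experiments.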

[7] = Cytotoxicity in mouse NIH/3T3 cells assessed as induction of apoptosis at 50 to 100 uM after 72 hrs by propidium iodide staining-based flow cytometric analysis; assay type: cell-based; details: nih3t3, 72 h; summary of the method: as §1
[8] = Binding affinity to salmon sperm DNA assessed as increase in thermal melting temperature by spectrophotometric analysis; details: Salmonidae
[9] = Cytotoxicity against human HL60 cells assessed as cell viability reduction incubated for 72 hrs by alamar blue assay; assay type: functional, cell-based; details: HL-60, 72 h
Summary of the method: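 HL-60 cells in log phase, 40,000 per well, were treated in triplicate with compound at 10–100 µM (final, 1:100 from ddH2O stocks) or 1% ddH2O vehicle for 72 h at 37 °C. AlamarBlue was then added for 4.5 h in the dark and fluorescence read at ex 544/em 590 nm. Viability is blank-subtracted and expressed as % of vehicle. IC50 comes from a sigmoidal fit; ≥3 independent experiments.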

[10] = Cytotoxicity against human Kelly cells assessed as cell viability reduction incubated for 72 hrs by alamar blue assay; assay type: functional, cell-based
Summary of the method: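 Kelly cells, 6000 per well, were allowed to attach for 24 h, then treated in triplicate at 0.1–100 µM final or with ddH2O vehicle for 72 h at 37 °C. AlamarBlue was added for 4.5 h in the dark and fluorescence read at ex 544/em 590 nm. Blank-subtracted % of vehicle; IC50 from a sigmoidal dose-response fit; ≥3 independent experiments.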

[11] = Cell cycle arrest in human HL60 cells assessed as accumulation at pre-G1 phase at 50 uM after 24 hrs by propidium iodide staining-based flow cytometric analysis (reference value: 0.81 +/- 0.11%); assay type: functional; details: HL-60
[12] = Cell cycle arrest in human HL60 cells assessed as accumulation at pre-G1 phase at 50 uM after 48 hrs by propidium iodide staining-based flow cytometric analysis (reference value: 1.41 +/- 0.32%); assay type: functional; details: HL-60
[13] = Cell cycle arrest in human HL60 cells assessed as accumulation at pre-G1 phase at 50 uM after 72 hrs by propidium iodide staining-based flow cytometric analysis (reference value: 2.21 +/- 0.57%); assay type: functional; details: HL-60
[14] = Cell cycle arrest in human HL60 cells assessed as accumulation at G0/G1 phase at 50 uM after 24 hrs by propidium iodide staining-based flow cytometric analysis (reference value: 56.05 +/- 1.4%); assay type: functional; details: HL-60
[15] = Cell cycle arrest in human HL60 cells assessed as accumulation at G0/G1 phase at 50 uM after 48 hrs by propidium iodide staining-based flow cytometric analysis (reference value: 58.77 +/- 2.33%); assay type: functional; details: HL-60
[16] = Cell cycle arrest in human HL60 cells assessed as accumulation at G0/G1 phase at 50 uM after 72 hrs by propidium iodide staining-based flow cytometric analysis (reference value: 59.5 +/- 1.5%); assay type: functional; details: HL-60
[17] = Cell cycle arrest in human HL60 cells assessed as accumulation at S phase at 50 uM after 24 hrs by propidium iodide staining-based flow cytometric analysis (reference value: 24.46 +/- 1.15%); assay type: functional; details: HL-60
[18] = Cell cycle arrest in human HL60 cells assessed as accumulation at S phase at 50 uM after 48 hrs by propidium iodide staining-based flow cytometric analysis (reference value: 24.29 +/- 1.37%); assay type: functional; details: HL-60
[19] = Cell cycle arrest in human HL60 cells assessed as accumulation at S phase at 50 uM after 72 hrs by propidium iodide staining-based flow cytometric analysis (reference value: 23.58 +/- 1.38%); assay type: functional; details: HL-60
[20] = Cell cycle arrest in human HL60 cells assessed as accumulation at G2/M phase at 50 uM after 24 hrs by propidium iodide staining-based flow cytometric analysis (reference value: 16.73 +/- 0.59%); assay type: functional; details: HL-60
[21] = Cell cycle arrest in human HL60 cells assessed as accumulation at G2/M phase at 50 uM after 48 hrs by propidium iodide staining-based flow cytometric analysis (reference value: 11.35 +/- 1.05%); assay type: functional; details: HL-60
[22] = Cell cycle arrest in human HL60 cells assessed as accumulation at G2/M phase at 50 uM after 72 hrs by propidium iodide staining-based flow cytometric analysis (reference value: 10.53 +/- 0.81%); assay type: functional; details: HL-60
[23] = Cell cycle arrest in human HL60 cells assessed as accumulation at polyploid Gn phase at 50 uM after 24 hrs by propidium iodide staining-based flow cytometric analysis (reference value: 2.96 +/- 0.79%); assay type: functional; details: HL-60
[24] = Cell cycle arrest in human HL60 cells assessed as accumulation at polyploid Gn phase at 50 uM after 48 hrs by propidium iodide staining-based flow cytometric analysis (reference value: 3.02 +/- 0.56%); assay type: functional; details: HL-60
[25] = Cell cycle arrest in human HL60 cells assessed as accumulation at polyploid Gn phase at 50 uM after 72 hrs by propidium iodide staining-based flow cytometric analysis (reference value: 3.43 +/- 0.48%); assay type: functional; details: HL-60
[26] = Dissociation constant, pKa of the compound in 10 mM sodium phosphate buffer at pH 2 by UV spectroscopic analysis; assay type: physicochemical

N=C(N)Oc1ccc(Sc2ccc(O)cc2)cc1
Activity [1]: Active
Activity [2]: Active
Activity [3]: Non-toxic
Activity [4]: Toxic
Activity [5]: 63.6%
Activity [6]: Non-toxic
Activity [7]: Non-toxic
ΔTm [8]: 2 °C
IC50 [9]: 52.9 µM
IC50 [10]: 33.9 µM
Activity [11]: 9%
Activity [12]: 55.5%
Activity [13]: 39.9%
Activity [14]: 11.2%
Activity [15]: 12.7%
Activity [16]: 18.2%
Activity [17]: 14.9%
Activity [18]: 10.4%
Activity [19]: 16.2%
Activity [20]: 52.4%
Activity [21]: 5.98%
Activity [22]: 8.67%
Activity [23]: 11.6%
Activity [24]: 15.3%
Activity [25]: 15.8%

N=C(N)Oc1ccc(Oc2ccc(OC(=N)N)cc2)cc1
ΔTm [8]: 5 °C
pKa [26]: 10.4
IC50 [9]: > 100 µM
